Experimental data published in ChEMBL document CHEMBL4118273, “Design, Synthesis, and Biological Evaluation of Pyrimido[4,5- d]pyrimidine-2,4(1 H,3 H)-diones as Potent and Selective Epidermal Growth Factor Receptor (EGFR) Inhibitors against L858R/T790M Resistance Mutation” (J Med Chem, 2018).

Tests used:
[1] = biological target: T1, Epidermal growth factor receptor (Homo sapiens, UniProt P00533); assay: Inhibition of recombinant human GST-tagged EGFR (668 to 1210 residues) expressed in baculovirus expression system using Poly(Glu,Tyr)4:1 as substrate after 1 hr by ELISA
[2] = biological target: Epidermal growth factor receptor (Homo sapiens, UniProt P00533, L858R/T790M); assay: Inhibition of recombinant human GST-tagged EGFR L858R/T790M double mutant expressed in baculovirus expression system using Poly(Glu,Tyr)4:1 as substrate after 1 hr by ELISA
Homo sapiens = species on record: Homo sapiens; assay: Selectivity index, ratio of IC50 for human A431 cells harboring wild type EGFR to IC50 for human NCI-H1975 cells harboring EGFR L858R/T790M double mutant
Outline: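 Cell growth inhibition measured by sulforhodamine B colorimetric assay in H1975 (EGFR L858R/T790M) and A431 (overexpressed wild-type EGFR) cells; IC50 values are means ± SD of at least three independent determinations. Selectivity is taken as the A431:H1975 IC50 ratio.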

[3] = biological target: T1, Epidermal growth factor receptor; assay: Inhibition of wild type EGFR phosphorylation in EGF-stimulated human A431 cells up to 1000 nM by Western blot method
Outline: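 A431 cells lysed in Tris-HCl pH 6.8 buffer with DTT, SDS and glycerol; equal protein amounts resolved on 8% SDS-PAGE, transferred to nitrocellulose and probed for p-EGFR (Y1068), total EGFR, p-AKT (Ser473), total AKT and GAPDH.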

Cytochrome P450 2C19 = Cytochrome P450 2C19 (Homo sapiens, UniProt P33261); assay: Inhibition of human CYP2C19 (unknown origin); type: ADME
Cytochrome P450 2D6 = Cytochrome P450 2D6 (Homo sapiens, UniProt P10635); assay: Inhibition of human CYP2D6 (unknown origin); type: ADME
[4] = Half life in ICR mouse at 1 mg/kg, iv by LC-MS/MS analysis; type: ADME, organism-based; details: in vivo
[5] = AUC (0 to t) in ICR mouse at 1 mg/kg, iv by LC-MS/MS analysis; type: ADME, organism-based; details: in vivo
[6] = AUC (0 to infinity) in ICR mouse at 1 mg/kg, iv by LC-MS/MS analysis; type: ADME, organism-based; design: dose 1 mg/kg, route intravenous, time infinity; details: in vivo
[7] = Clearance in ICR mouse at 1 mg/kg, iv by LC-MS/MS analysis; type: ADME, organism-based; details: in vivo
[8] = AUC (0 to infinity) in ICR mouse at 10 mg/kg, po by LC-MS/MS analysis; type: ADME, organism-based; design: dose 10 mg/kg, route oral, time infinity; details: in vivo
A-431 = assay: Growth inhibition of human A431 cells xenografted in Balb/c mouse at 50 mg/kg/day, po for 14 days measured every 2 to 3 days during compound dosing relative to control; type: organism-based; details: A-431, po, read-out: GI
Outline: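 BALB/c mice, 4–6 weeks old, implanted subcutaneously in the right flank with about 2 × 10^6 H1975 or A431 cells grown in RPMI-1640 with 10% FBS. At 200–400 mm3 tumors, mice were randomized (six/group) and dosed orally once daily with vehicle or inhibitor for 14 days. Caliper volumes, V = L×W²/2, were taken every 2–3 days; means ± SEM, Student's t test vs vehicle.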

Mus musculus [9] = assay: Toxicity in Balb/c mouse xenografted with human A431 cells assessed as mortality at 50 mg/kg/day, po once daily for 14 days measured every 2 to 3 days during compound dosing; type: organism-based; details: in vivo
Mus musculus [10] = assay: Toxicity in Balb/c mouse xenografted with human NCI-H1975 cells assessed as mortality at 50 mg/kg/day, po once daily for 14 days measured every 2 to 3 days during compound dosing; type: organism-based; details: in vivo

T1 sequence (P00533 whole entry, the tested form may be a part): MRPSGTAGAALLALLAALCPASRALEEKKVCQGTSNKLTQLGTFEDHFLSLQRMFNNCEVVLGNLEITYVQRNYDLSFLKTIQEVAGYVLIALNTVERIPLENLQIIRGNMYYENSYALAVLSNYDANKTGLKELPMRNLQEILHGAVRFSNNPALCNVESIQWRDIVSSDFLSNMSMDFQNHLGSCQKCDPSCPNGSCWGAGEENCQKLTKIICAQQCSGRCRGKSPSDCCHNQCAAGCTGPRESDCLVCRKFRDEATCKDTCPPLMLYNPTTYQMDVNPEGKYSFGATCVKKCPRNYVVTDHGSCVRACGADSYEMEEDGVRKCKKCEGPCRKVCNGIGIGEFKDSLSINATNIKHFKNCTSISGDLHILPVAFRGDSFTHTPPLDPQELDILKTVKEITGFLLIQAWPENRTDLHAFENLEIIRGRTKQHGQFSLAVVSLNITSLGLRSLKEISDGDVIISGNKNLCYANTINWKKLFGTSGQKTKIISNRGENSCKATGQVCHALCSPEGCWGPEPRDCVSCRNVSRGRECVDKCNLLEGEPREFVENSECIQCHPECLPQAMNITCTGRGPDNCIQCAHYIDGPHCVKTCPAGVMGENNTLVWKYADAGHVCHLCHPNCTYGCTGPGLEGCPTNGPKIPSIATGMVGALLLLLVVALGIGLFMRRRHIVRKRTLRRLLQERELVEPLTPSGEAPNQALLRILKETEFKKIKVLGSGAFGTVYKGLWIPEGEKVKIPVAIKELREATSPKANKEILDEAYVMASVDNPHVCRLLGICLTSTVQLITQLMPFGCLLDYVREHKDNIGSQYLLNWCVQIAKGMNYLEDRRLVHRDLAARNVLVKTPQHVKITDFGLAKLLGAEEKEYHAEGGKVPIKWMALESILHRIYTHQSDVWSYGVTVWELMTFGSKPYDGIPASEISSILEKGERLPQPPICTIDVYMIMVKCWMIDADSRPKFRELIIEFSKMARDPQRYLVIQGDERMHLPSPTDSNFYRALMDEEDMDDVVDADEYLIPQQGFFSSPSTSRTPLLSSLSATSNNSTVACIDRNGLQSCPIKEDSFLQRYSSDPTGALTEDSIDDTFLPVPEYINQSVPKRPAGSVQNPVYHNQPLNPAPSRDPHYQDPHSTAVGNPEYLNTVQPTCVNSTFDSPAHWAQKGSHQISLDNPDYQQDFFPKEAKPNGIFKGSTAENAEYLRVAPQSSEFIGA
Chain of Cytochrome P450 2C19 (P33261 whole entry): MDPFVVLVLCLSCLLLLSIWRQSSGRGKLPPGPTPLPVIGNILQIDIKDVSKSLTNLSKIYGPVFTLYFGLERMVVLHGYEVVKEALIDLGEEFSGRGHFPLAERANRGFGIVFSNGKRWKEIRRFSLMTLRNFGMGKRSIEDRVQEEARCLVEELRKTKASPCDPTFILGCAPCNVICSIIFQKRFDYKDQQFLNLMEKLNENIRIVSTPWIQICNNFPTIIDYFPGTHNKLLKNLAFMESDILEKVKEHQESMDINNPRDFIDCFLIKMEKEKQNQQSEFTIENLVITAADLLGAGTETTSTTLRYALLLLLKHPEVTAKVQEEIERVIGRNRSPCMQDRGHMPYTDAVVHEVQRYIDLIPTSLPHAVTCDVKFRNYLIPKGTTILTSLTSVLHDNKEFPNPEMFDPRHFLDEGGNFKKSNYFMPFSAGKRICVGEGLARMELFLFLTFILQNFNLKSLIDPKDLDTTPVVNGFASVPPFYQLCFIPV
Chain of Epidermal growth factor receptor (Homo sapiens, UniProt P00533, L858R/T790M) (P00533 25-1210 T790M/L858R limits assumed): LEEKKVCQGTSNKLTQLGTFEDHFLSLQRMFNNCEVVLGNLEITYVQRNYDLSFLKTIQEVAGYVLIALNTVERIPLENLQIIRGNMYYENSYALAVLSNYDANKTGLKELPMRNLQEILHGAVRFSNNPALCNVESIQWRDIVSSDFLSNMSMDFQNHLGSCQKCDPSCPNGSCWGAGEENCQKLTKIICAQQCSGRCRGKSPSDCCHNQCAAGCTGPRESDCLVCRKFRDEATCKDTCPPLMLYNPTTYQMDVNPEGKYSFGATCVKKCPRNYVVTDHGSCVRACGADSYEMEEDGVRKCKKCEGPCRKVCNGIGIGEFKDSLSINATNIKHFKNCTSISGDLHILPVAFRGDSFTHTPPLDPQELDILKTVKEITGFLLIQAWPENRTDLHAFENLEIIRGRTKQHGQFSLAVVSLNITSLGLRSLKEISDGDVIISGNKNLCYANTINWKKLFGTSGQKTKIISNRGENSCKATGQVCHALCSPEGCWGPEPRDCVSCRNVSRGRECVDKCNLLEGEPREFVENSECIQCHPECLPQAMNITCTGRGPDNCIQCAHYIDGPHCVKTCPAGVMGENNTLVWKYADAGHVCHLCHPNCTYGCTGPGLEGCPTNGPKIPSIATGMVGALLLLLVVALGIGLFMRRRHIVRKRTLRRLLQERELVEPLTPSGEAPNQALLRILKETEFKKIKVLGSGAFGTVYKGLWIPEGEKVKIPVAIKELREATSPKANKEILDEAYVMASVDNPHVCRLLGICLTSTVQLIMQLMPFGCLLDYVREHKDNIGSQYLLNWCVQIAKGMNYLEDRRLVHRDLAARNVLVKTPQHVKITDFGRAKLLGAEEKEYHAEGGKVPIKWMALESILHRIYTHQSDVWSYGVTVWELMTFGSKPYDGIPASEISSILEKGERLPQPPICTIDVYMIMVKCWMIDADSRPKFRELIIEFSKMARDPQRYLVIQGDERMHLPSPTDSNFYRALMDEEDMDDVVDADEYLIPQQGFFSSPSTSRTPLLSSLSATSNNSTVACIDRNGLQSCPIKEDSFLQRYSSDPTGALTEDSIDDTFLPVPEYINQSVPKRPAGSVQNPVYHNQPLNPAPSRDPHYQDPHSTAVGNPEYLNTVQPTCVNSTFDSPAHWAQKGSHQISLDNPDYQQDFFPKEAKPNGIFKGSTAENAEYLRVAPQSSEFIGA
Chain of Cytochrome P450 2D6 (P10635 whole entry): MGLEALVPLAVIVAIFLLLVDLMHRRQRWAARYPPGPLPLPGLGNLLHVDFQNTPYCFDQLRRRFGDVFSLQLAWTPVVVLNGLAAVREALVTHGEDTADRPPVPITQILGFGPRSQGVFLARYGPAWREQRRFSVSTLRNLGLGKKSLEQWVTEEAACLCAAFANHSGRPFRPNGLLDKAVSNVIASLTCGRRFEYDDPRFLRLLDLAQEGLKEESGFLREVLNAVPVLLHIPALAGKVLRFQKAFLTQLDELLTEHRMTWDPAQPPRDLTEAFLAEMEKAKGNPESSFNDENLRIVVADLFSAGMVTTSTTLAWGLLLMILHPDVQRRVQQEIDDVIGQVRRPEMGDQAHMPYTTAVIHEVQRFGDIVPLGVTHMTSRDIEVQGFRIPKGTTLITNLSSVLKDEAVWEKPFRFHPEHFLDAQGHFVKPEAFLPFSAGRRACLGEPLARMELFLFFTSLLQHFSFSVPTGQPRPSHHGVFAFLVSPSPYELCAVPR

In the case of `C=CC(=O)Nc1cccc(-n2c(=O)n(C(C)C)c(=O)c3cnc(Nc4ccc(N5CCN(C)CC5)cc4OC)nc32)c1`, the IC50 [1] is reported as 79 nM, the IC50 [2] is reported as 0.3 nM and the Ratio IC50 (Homo sapiens) is reported as 36. The “inhibition (INH)” value [3] was “Not Active”, the IC50 (Cytochrome P450 2C19) was > 50000 nM and the IC50 (Cytochrome P450 2D6) was > 50000 nM. It also gave a half-life [4] of 54 min, an AUC(0-t) [5] of 181 ng·h/mL and an AUC(0-inf) [6] of 186 ng·h/mL. It also gave a clearance [7] of 89.5 mL/min/kg, an AUC(0-inf) [8] of 658 ng·h/mL and an inhibition at 50 mg/kg (A-431) of 37%. For the same compound, the Activity (Mus musculus [9]) was “Non-Toxic” and the Activity (Mus musculus [10]) was “Non-Toxic”.
